Data from ChEMBL document CHEMBL1764966, “Trigonosins A-F, daphnane diterpenoids from Trigonostemon thyrsoideum” (J Nat Prod, 2011).
Structures can show the parent of a compound that is named as a salt.

Columns and labels:
Type in all cases: functional, cell-based
MCF7 = assay: Cytotoxicity against human MCF7 cells assessed as inhibition of cell proliferation after 72 hrs by SRB assay; settings: MCF7, 72 h
In short: (§1)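 Sulforhodamine B (SRB) read-out of proliferation inhibition. Cells (A549 lung adenocarcinoma; MCF-7 breast cancer) were seeded 24 h before treatment, then exposed continuously to a range of compound concentrations for 72 h. Inhibition rates were derived from the SRB signal. Adriamycin served as the positive control.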

HL-60 = assay: Cytotoxicity against human HL60 cells assessed as inhibition of cell proliferation after 72 hrs by MTT assay; settings: HL-60, 72 h
In short: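 HL-60 promyelocytic leukemia cells were plated 24 h ahead, then exposed continuously to varying compound concentrations for 72 h. Proliferation inhibition was determined by MTT assay. Adriamycin served as the positive control.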

A549 = assay: Cytotoxicity against human A549 cells assessed as inhibition of cell proliferation after 72 hrs by SRB assay; settings: A549, 72 h; in short: as §1

Row | Compound | IC50 (MCF7) [µM] | IC50 (HL-60) [µM] | IC50 (A549) [µM]
1 | C[C@H]1[C@@H]2CC[C@@H]1[C@@H](OC(=O)c1ccccc1)/C=C/C=C/C(=O)O[C@H]1[C@@H](C)C[C@@H]3[C@]1(O)[C@H](O)[C@@]1(CO)O[C@H]1[C@H]1[C@H]4OC5(c6ccccc6)O[C@@H]([C@@H](C)[C@@]13O5)[C@@]4(O)[C@](C)(O)C2 [REDIOCIDE C] | > 10 | > 10 | > 10
2 | C=C(C)[C@@]12OC3(c4ccccc4)O[C@@H]1[C@@H]1[C@@H]4O[C@]4(C)[C@@H](O)[C@@]4(O)[C@@H](C[C@H](C)[C@@H]4O)[C@@]1(O3)[C@H](C)[C@@H]2OC(=O)c1ccccc1 [TRIGONOSIN A] | > 10 | > 10 | > 10
3 | C=C(C)[C@@]1(OC(=O)c2ccccc2)[C@H](OC(C)=O)[C@@H]2[C@H](OC(C)=O)[C@]3(C)O[C@@]4([C@@H]3O)[C@@H](O)[C@@H](C)C[C@H]4[C@@]2(O)[C@H](C)[C@@H]1OC(C)=O [TRIGONOSIN D] | > 10 | > 10 | > 10
4 | C=C(C)[C@@]12OC3(c4ccccc4)O[C@@H]1[C@@H]1[C@H](O)[C@@](C)(O)[C@@H](O)[C@@]4(O)[C@@H](C[C@H](C)[C@@H]4O)[C@@]1(O3)[C@H](C)[C@@H]2OC(=O)c1ccccc1 [TRIGONOSIN C] | > 10 | > 10 | > 10
5 | CC(C)CC(=O)O[C@H]1/C=C/C=C/C(=O)O[C@H]2[C@@H](C)C[C@@H]3[C@]2(O)[C@H](O)[C@@]2(CO)O[C@H]2[C@H]2[C@H]4OC5(c6ccccc6)O[C@@H]([C@@H](C)[C@@]23O5)[C@@]4(O)[C@](C)(O)C[C@H]2CC[C@H]1[C@H]2C [REDIOCIDE A] | > 10 | > 10 | > 10
6 | C=C(C)[C@@]12OC3(c4ccccc4)O[C@@H]1[C@@H]1[C@@H]4O[C@]4(CO)[C@@H](O)[C@@]4(O)[C@@H](C[C@H](C)[C@@H]4O)[C@@]1(O3)[C@H](C)[C@@H]2OC(=O)c1ccccc1 [TRIGONOSIN B] | > 10 | > 10 | > 10
7 | C=C(C)[C@@]12OC3(c4ccccc4)O[C@@H]1[C@@H]1[C@@H]4O[C@]4(C)[C@@H](O)[C@]4(O)C(=O)[C@@H](C)C[C@H]4[C@@]1(O3)[C@H](C)[C@@H]2OC(=O)c1ccccc1 [TRIGOXYPHIN B] | > 10 | > 10 | > 10
8 | C[C@H]1[C@@H]2CC[C@@H]1[C@H](OC(=O)c1ccccc1)/C=C/C=C/C(=O)O[C@H]1[C@@H](C)C[C@@H]3[C@]1(O)[C@H](O)[C@@]1(CO)O[C@H]1[C@H]1[C@H]4OC5(c6ccccc6)O[C@@H]([C@@H](C)[C@@]13O5)[C@@]4(O)[C@](C)(O)C2 [TRIGONOSIN E] | > 10 | > 10 | > 10
9 | COc1cccc2c1C(=O)c1c(O)c3c(c(O)c1C2=O)C[C@@](O)(C(=O)CO)C[C@@H]3O[C@H]1C[C@H](N)[C@H](O)[C@H](C)O1 [DOXORUBICIN HYDROCHLORIDE] | 0.15 | 0.13 | 0.41
10 | C[C@H]1[C@@H]2CC[C@@H]1[C@@H](OC(=O)c1ccccc1)/C=C/C=C\C(=O)O[C@H]1[C@@H](C)C[C@@H]3[C@]1(O)[C@H](O)[C@@]1(CO)O[C@H]1[C@H]1[C@H]4OC5(c6ccccc6)O[C@@H]([C@@H](C)[C@@]13O5)[C@@]4(O)[C@](C)(O)C2 [TRIGONOSIN F] | > 10 | > 10 | > 10
11 | C=C(C)[C@@]12OC3(c4ccccc4)O[C@@H]1[C@@H]1[C@@H]4O[C@]4(C)[C@@H](O)[C@]4(O)C(=O)C(C)=C[C@H]4[C@@]1(O3)[C@H](C)[C@@H]2OC(=O)c1ccccc1 [TRIGOXYPHIN A] | > 10 | > 10 | > 10
